Measurements published in the RNAGym collection of RNA variant scans (doi:10.1126/science.aae0568).
Fewer inactive variants are shown than the library holds.

B1: tRNA (parent)
chain: GUUCCGUUGGCGUAAUGGUAACGCGUCUCCCUCCUAAGGAGAAGACUGCGGGUUCGAGUCCCGUACGGAACG

Variants of: B1
Test: yeast fitness relative to wild type (ratio to wild type); higher = fitter; tRNA-Arg(CCU), competitive growth, 37 C, YPD
How it was run: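 Variants of the tRNA-Arg(CCU) gene, chemically synthesised with a 3% per-site mutation rate at 69 sites, were placed at the native genomic locus in Saccharomyces cerevisiae. The pooled strains were competed in YPD at 37°C for 24 hours in six parallel replicates. Gene amplicons from the start population and from each end population were read by 100-nucleotide paired-end sequencing. Darwinian fitness relative to wild type came from changes in genotype frequencies; genotypes needed ≥ 100 starting reads, and estimates < 0.5 were set to 0.5.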

| Variant | yeast fitness |
| --- | --- |
| G50A A69C | 0.74 |
| C49U C61U | 0.814 |
| C49U C61A | 0.57 |
| C49G U59G | 0.635 |
| U53G A57G C62U | 0.62 |
| C55A C61A | 0.579 |
| G52A G58C | 0.801 |
| C55U G63A A65G | ≤ 0.5 |
| G56C A70U | 0.83 |
| G56C A70G | 0.672 |
| U54C A57U | 0.595 |
| U53G G56C G67A | ≤ 0.5 |
| C55A A70G | 0.557 |
| G50C G51A | 0.76 |
| C49G G50A G68C A69G | ≤ 0.5 |
| C49U A65C A70G | 0.768 |
| G50A U54G | 0.559 |
| C49G G52C | 0.664 |
| G50C G56A | 0.635 |
| C49U G58A | 0.948 |
| G51A U54C | 0.715 |
| G56C A57U C60U | 0.698 |
| U53C C62U | 0.737 |
| G51C C60U G63A U64G | ≤ 0.5 |

| Variant | yeast fitness |
| --- | --- |
| C49G G58A C66G | 0.564 |
| U53A C60G | 0.617 |
| G56C A65U | 0.714 |
| G56C A65C | 0.754 |
| G51A U53G G58A | ≤ 0.5 |
| U53G A57G | 0.584 |
| C49G U59A G63A | 0.564 |
| U54G C55G A65U | ≤ 0.5 |
| G56C C61A G63U | 0.539 |
| C55U A57U U64G | 0.585 |
| G51A A65U A69C | ≤ 0.5 |
| U53C C61A G68A | 0.58 |
| U53C G56A | 0.802 |
| U53G U54A C62U | 0.549 |
| U54G A57U A65U | ≤ 0.5 |
| C49U C55U A69C | 0.665 |
| G56A U59C | 1.05 |
| C49A G67A G68U | ≤ 0.5 |
| G51A A57U A65U | ≤ 0.5 |
| G56A | 1.03 |
| G56C | 0.663 |
| U54G C60G G63C | ≤ 0.5 |
| G51A C60U G67A | 0.567 |
| C55U G63A | 0.643 |

| Variant | yeast fitness |
| --- | --- |
| G50C A57C C61U | 0.613 |
| C49G G56C G67C | ≤ 0.5 |
| C55A U59G A65C | ≤ 0.5 |
| C55G U59A C62U | ≤ 0.5 |
| G56A G63A G67C | 0.543 |
| G52C C61A | ≤ 0.5 |
| G52C C61U | 0.66 |
| C49G U53A C66U | ≤ 0.5 |
| C55G A65G C66G | 0.567 |
| G52A G67A | 0.831 |
| U53A A70C | 0.769 |
| G52C G56C | ≤ 0.5 |
| U54C A65U | 0.894 |
| U54C C55U | 0.72 |
| U54C C55A | 0.635 |
| C55A C62A | 0.518 |
| G56A C61U | 0.994 |
| C55G A69C | 0.593 |
| U53C A57C | 0.54 |
| U53C A57G | 0.79 |
| G50U G68C | 0.804 |
| C49U A65U A69U | 0.861 |
| G52A A70U | 0.767 |
| U54G U59C A69U | ≤ 0.5 |

| Variant | yeast fitness |
| --- | --- |
| G51A C60U G68A | ≤ 0.5 |
| C55G G67A | 0.729 |
| C49G U53C | 0.723 |
| G52C C55U | 0.522 |
| U54G A57G | 0.615 |
| C55U G56C | 0.593 |
| U54C U59G A70G | 0.615 |
| G50A A57C | 0.611 |
| G50C C55A A57C | 0.559 |
| C49G U64G A65G A70U | 0.683 |
| G56A A70C | 1.06 |
| G56A A70G | 0.886 |
| C55G A57U C62U | 0.544 |
| G51C G56A G58C | ≤ 0.5 |
| G51U A69C | 0.824 |
| C55A A69C | 0.613 |
| C49G U53A A70G | ≤ 0.5 |
| C55A C62G G67A | ≤ 0.5 |
| U53C G58C | 0.977 |
| G52C A65U G67C | ≤ 0.5 |
| G50A C61U | 0.863 |
| G56C A69C | 0.818 |
| U53C A57C A65U | ≤ 0.5 |
| C49U U53A | 0.791 |

| Variant | yeast fitness |
| --- | --- |
| U54C C61A G68U | ≤ 0.5 |
| G51C U59G | 0.508 |
| C55A U59C | 0.647 |
| C49G C55A C60U C66A | ≤ 0.5 |
| C55G C62G | 0.602 |
| C55G C62A | 0.619 |
| G51A C61U A65G A69C | 1.07 |
| C55G G56C | ≤ 0.5 |
| U53C G67A | 0.808 |
| G51A C61A G68C | ≤ 0.5 |
| G52C G63C | 0.577 |
| C49U U53A G68A | ≤ 0.5 |
| G50C U54A C61A | 0.676 |
| C49G G56A A69C | 0.73 |
| C49U G58C C62G A69C | 0.559 |
| G56A A57U | 0.882 |
| G50C C55G C60A | 0.63 |
| C55A U64A | 0.619 |
| G52C A57U A69U | ≤ 0.5 |
| U54C C60G | 0.539 |
| C49U G52A | 0.748 |
| C49G G63C G68U | 0.522 |
| C49A U59A | 0.681 |
| G50C C62G C66U | 0.968 |

| Variant | yeast fitness |
| --- | --- |
| G50C U59A | 0.703 |
| U54G C61U G67C | ≤ 0.5 |
| U53A U59C | 0.555 |
| U54A C62A | 0.595 |
| U54A C62G | 0.637 |
| G56A A65G C66U G68A | 0.609 |
| G50A C55U G67C | 0.563 |
| G50C G52A | 0.607 |
| C49U U54A C55G | ≤ 0.5 |
| G51A G52U C62A | ≤ 0.5 |
| C49U C55U | 0.649 |
| C49U C55A | 0.557 |
| G52A C66A A69U | 0.551 |
| G56A G58C C61G | 0.707 |
| G50C C60U C62A | 0.676 |
| C55U G68A | 0.765 |
| C55U G68C | 0.702 |
| C55U G68U | 0.64 |
| C49U C60A C61A | 0.574 |
| C49G A57C G67U | 0.576 |
| C55A A65U | 0.572 |
| C49A G67C | 0.825 |
| U54C C66G | 0.803 |
| C55G A57U G67A | ≤ 0.5 |

| Variant | yeast fitness |
| --- | --- |
| U53C U64C | 0.817 |
| C49U G68A | 0.85 |
| C49U G68U | 0.976 |
| G52A C60U | 0.579 |
| G50A A70C | 0.823 |
| U54G G68A | 0.541 |
| G56A C66G | 0.689 |
| G50C A57G | 0.789 |
| C49G C60U | 0.692 |
| G52C C55U A65U | ≤ 0.5 |
| C49U U64A A69U | 0.558 |
| G52C C55U G63A A65U | ≤ 0.5 |
| G50A A57C C66U | ≤ 0.5 |
| G52A A65C | 0.848 |
| G52A U59A C61A | ≤ 0.5 |
| G56C A57G | 0.706 |
| G56C A57C | 0.529 |
| C49U C61U A70G | 0.831 |
| G56A G63A | 0.726 |
| C55U C61G A65G G68A | 0.584 |
| C55A G67A | 0.658 |
| C49A U53C C62G | 0.598 |
| C49U C61G A69C | 0.559 |
